Activity calls are given as the source filed them. The calls are words filed in the database; no cut-off is given here.
What was measured:
[1] = target: T1, Macrophage migration inhibitory factor (Homo sapiens, UniProt P14174); assay: (§1) Inhibition of recombinant human MIF tautomerase activity expressed in Escherichia coli using L-dopachrome methyl ester as substrate incubated for 30 mins prior to substrate addition measured for 3 mins
T1 sequence (P14174 whole entry): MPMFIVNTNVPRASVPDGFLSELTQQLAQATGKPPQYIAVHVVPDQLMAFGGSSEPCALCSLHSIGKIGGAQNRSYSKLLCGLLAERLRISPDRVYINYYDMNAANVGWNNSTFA

[2] = target: T2, Macrophage migration inhibitory factor (Homo sapiens) (UniProt P14174); assay: as §1
T2 sequence (whole entry): T1 sequence (P14174 whole entry)

[3] = target: T2, Macrophage migration inhibitory factor (Homo sapiens); assay: Inhibition of recombinant MIF (unknown origin)-induced mouse RAW264.7 cell chemotactic migration at 20 uM preincubated for 30 mins followed by macrophage addition measured every 15 mins for 4 hrs relative to control
Procedure, shortened: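 Recombinant MIF with or without compound placed in the lower chamber of a CIM-16 plate 30 min before RAW 264.7 cells (20,000/well, serum-free medium) added to the upper chamber. Impedance-based migration on xCELLigence RTCA-DP read every 15 min for 4 h. Heat-inactivated MIF as negative control; % of MIF-alone migration; mean ± SD, n = 3.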

[4] = target: T2, Macrophage migration inhibitory factor (Homo sapiens); assay: (§2) Inhibition of recombinant MIF (unknown origin)-mediated glucocorticoid overriding activity in LPS-stimulated mouse RAW264.7 cells assessed as inhibition of dexamethasone-induced intracellular nitric oxide production at 20 uM preincubated for 30 mins followed by LPS challenge measured at 16 hrs by Griess assay relative to control; assay type: cell-based
Procedure, shortened: (§3)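 RAW 264.7 cells, 5 × 10^4/well in triplicate, pretreated 30 min with dexamethasone (0.1 μM) plus recombinant MIF (0.2 μM) with or without compound, then stimulated with LPS (0.1 μg/mL). TNF-α in supernatant by sandwich ELISA at 4 h; NO in supernatant by Griess reagent at 16 h. Mean ± SD, n = 3, three independent experiments.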

[5] = target: T2, Macrophage migration inhibitory factor (Homo sapiens); assay: Inhibition of recombinant MIF (unknown origin)-induced ERK1/2 phosphorylation in mouse RAW264.7 cells at 20 uM preincubated for 30 mins followed by protein addition measured after 20 mins by Western blot analysis relative to control; assay type: cell-based
Procedure, shortened: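 RAW 264.7 cells given compound 30 min before MIF (0.1 μg/mL). Lysates taken 20 min after stimulation, separated on 12% SDS-PAGE and immunoblotted for phospho-ERK1/2 and total ERK1/2 (loading control), ECL detection. Densitometry expressed as % of MIF-alone band intensity.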

[6] = target: T2, Macrophage migration inhibitory factor (Homo sapiens); assay: as §2, with “TNF-alpha” for “nitric oxide”, “4” for “16”, “ELISA” for “Griess assay”; assay type: cell-based; procedure, shortened: as §3
RAW264.7 = assay: Antiinflammatory activity in mouse RAW264.7 cells assessed as inhibition of LPS-induced nitrite production at 40 uM after 24 hrs by Griess assay; assay type: functional, cell-based
Procedure, shortened: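 RAW 264.7 macrophages (DMEM, 5% heat-inactivated FBS, 37 °C, 5% CO2) incubated 24 h with 0.1 μg/mL LPS with or without compound; nitrite in supernatant by Griess reagent. Mean ± SD, n = 3, representative of three independent experiments.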

Structure (SMILES)	IC50 [1] [µM]	inhibition [2]	inhibition [5]	also measured
COc1ccc(-c2cc(C)nc(SCc3cccc(C(=O)O)c3)n2)cc1	45.5			
COc1cc(-c2nc3sc4c(c3c(=O)[nH]2)CCCC4)cc(Br)c1OCC(=O)O	22.6			
O=C(Nc1ccccc1C(=O)O)c1cc(S(=O)(=O)Nc2ccc(F)cc2)ccc1Cl	74.5			
Cc1c(CCC(=O)O)c(=O)oc2cc(OCc3ccccc3Br)ccc12	23.1			
COC(=O)C[C@H]1CC(c2ccc(O)cc2)=NO1		Dose-dependent effect	Active	fold change (FC) [3]: 2.2; inhibition [4]: 128%; inhibition [6]: 128%
O=C(O)C[C@@H](Cc1ccccc1)c1ccco1	85.6			
COc1cc(-c2nc3ccccc3s2)cc(Br)c1OCC(=O)O		Dose-dependent effect	55%	inhibition [3]: 83%; inhibition (RAW264.7): Active
COc1ccc(C(=O)O)cc1NC(=S)NC(=O)c1cc2ccccc2o1		Dose-dependent effect	59%	inhibition (RAW264.7): Active; inhibition [4]: 131%; inhibition [6]: 131%
COc1ccc2c3c(c(=O)oc2c1OCC(=O)O)CCCC3	25.8			
O=C(O)CCC(=O)Nc1nc(-c2cc3ccccc3oc2=O)cs1	102			
O=C(O)c1cccc(NC(=S)NC(=O)c2ccc(-c3ccccc3)cc2)c1		Dose-dependent effect	43%	inhibition [3]: 52%; inhibition (RAW264.7): Active
